The text below walks through data of ChEMBL document CHEMBL1153093, “Synthesis and structure-activity relationships of cassiarin A as potential antimalarials with vasorelaxant activity” (Bioorg Med Chem, 2009).

Calls of active or inactive are those of the source. The rule behind the calls is not given here.

One assay concerns Plasmodium falciparum. The experiment in a line: Antimalarial activity against chloroquine-sensitive Plasmodium falciparum 3D7 by giemsa stain.
The nature of assay [1]: Selectivity index, ratio of IC50 for human MCF7 to IC50 for chloroquine-sensitive Plasmodium falciparum 3D7.
For assay [2], the system named is Aorta. The experiment in a line: Vasorelaxant activity in Wistar rat endothelium-intact thoracic aortic rings assessed as inhibition of phenylephrine-induced tissue contraction at 30 uM. The format is functional, tissue-based. The procedure, abridged:
(§1)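 Thoracic aorta rings, 3 mm, in Krebs–Henseleit solution (95% O₂/5% CO₂, 37 °C), equilibrated 60 min at 1.0 g resting tension. Rings were contracted with 3 × 10⁻⁷ M phenylephrine. Endothelium was accepted if 10⁻⁵ M acetylcholine gave 80% relaxation. At the contraction plateau, samples were added at 1 × 10⁻⁶–3 × 10⁻⁵ M. Tension was recorded isometrically; data are mean ± SEM with ANOVA/Bonferroni.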

The test system of another assay is MCF7. The experiment in a line: Cytotoxicity against human MCF7 cells after 48 hrs by MTT assay. The conditions noted are these: MCF7, 48 h. The format is cell-based. In outline:
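MCF7 human breast adenocarcinoma cells seeded at 5 × 10³ cells/well and preincubated 24 h at 37 °C, 5% CO₂. Compounds were added at various concentrations for 48 h at 37 °C. MTT solution (5 mg/mL stock) was added for 2 h, and formazan was dissolved in 10% SDS–0.01 N HCl. OD was read at 550/700 nm in triplicate wells, and IC₅₀ was taken from % living cells vs control.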
(In general: Formazan colour is commonly taken as a measure of viable cells.)

Assay [3] can be described thus: Vasorelaxant activity in Wistar rat endothelium-intact thoracic aortic rings assessed as inhibition of phenylephrine-induced tissue contraction in presence of NO synthase-inhibitor L-NMMA. The format is functional. The conditions noted are these: Thoracic aorta.
The test system of assay [4] is Aorta. The assay can be described thus: Vasorelaxant activity in Wistar rat endothelium-removed thoracic aortic rings assessed as inhibition of phenylephrine-induced tissue contraction. The format is functional, tissue-based. The procedure, abridged: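 Isolated thoracic aorta rings, 3 mm, in oxygenated Krebs–Henseleit solution at 37 °C, equilibrated 60 min under 1.0 g tension. Rings were precontracted with 3 × 10⁻⁷ M phenylephrine, and at the plateau samples were added at 1 × 10⁻⁶–3 × 10⁻⁵ M. Relaxation was recorded by force transducer; data are mean ± SEM.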

Assay [5] has as its system Aorta. The experiment in a line: Vasorelaxant activity in Wistar rat endothelium-intact thoracic aortic rings assessed as inhibition of phenylephrine-induced tissue contraction. The format is functional, tissue-based. The procedure, abridged: as §1

For the compound `Cc1cc2c3c(cc(C)n2C)cc(=O)cc3o1`, the IC50 (commonly the concentration that inhibits the measured activity by half) with Plasmodium falciparum was 23.3 µM; in the assay on MCF7 it was > 100 µM. Also, in assay [1], the Ratio IC50 is > 4.2. In addition, in the assay on Aorta [2], the result was inactive.

Consider `CCCCn1c(C)cc2cc(=O)cc3oc(C)cc1c23`, for which the figures for the IC50 with Plasmodium falciparum and in the assay with MCF7 were 4.2 µM and > 100 µM, respectively. The Ratio IC50 in assay [1] was > 23. The result in the assay on Aorta [2] was inactive.

For the compound `CC1=Cc2nc(C)cc3cc(OS(=O)(=O)C(F)(F)F)cc(c23)O1`, the results for the IC50 in the assay on Plasmodium falciparum and in the assay with MCF7 were 0.41 µM and > 100 µM, respectively. In addition, the Ratio IC50 in assay [1] was > 244.

For the compound `Cc1cc2c3c(cc(C)n2-c2ccccc2)cc(=O)cc3o1`, the half-inhibitory concentration (IC50) in the assay with Plasmodium falciparum is 0.09 µM; with MCF7 it was > 100 µM. In assay [1], the Ratio IC50 is > 1110. Also, the result with Aorta [2] was inactive.

For `CNC(=N)NCCC[C@H](N)C(=O)O`, the outcome in assay [3] was inactive.

For the compound `CC1=Cc2nc(C)cc3cccc(c23)O1` [7-DEHYDROXYCASSIARIN A], the IC50 with Plasmodium falciparum was 5.4 µM; in the assay on MCF7, > 100 µM. Also, in assay [1], the Ratio IC50 was > 18.

As for `CC(=O)Oc1cc2c3c(nc(C)cc3c1)C=C(C)O2` [ACETYLCASSIARIN A], the IC50 with Plasmodium falciparum was 1.2 µM; in the assay on MCF7 it was > 100 µM. For the same compound, the Ratio IC50 in assay [1] is > 83.

`CC1=Cc2nc(C)cc3cc(OC(=O)c4ccccc4)cc(c23)O1` [BENZOYLCASSIARIN A]: the IC50 in the assay with Plasmodium falciparum is 1.2 µM; in the assay with MCF7 it was > 100 µM. In addition, the Ratio IC50 in assay [1] was > 83.

Turning to `CCCC(=O)Oc1cc2c3c(nc(C)cc3c1)C=C(C)O2` [BUTYROYLCASSIARIN A], the IC50 was 4.1 µM with Plasmodium falciparum and > 100 µM in the assay with MCF7. For the same compound, in assay [1], the Ratio IC50 is > 24. For the same compound, the result in the assay with Aorta [2] was Active.

Take `CC1=Cc2nc(C)cc3cc(OCc4ccccc4)cc(c23)O1` [CASSIARIN A BENZYL ETHER]: the results for the IC50 in the assay with Plasmodium falciparum and in the assay with MCF7 were 14.9 µM and 72.2 µM, respectively. Besides, the Ratio IC50 in assay [1] amounted to 4.8.

On to `CCCCOc1cc2c3c(nc(C)cc3c1)C=C(C)O2` [CASSIARIN A BUTYL ETHER], for which the IC50 is 3 µM with Plasmodium falciparum and 76.7 µM in the assay with MCF7. For the same compound, the Ratio IC50 in assay [1] is > 26.

Consider `COc1cc2c3c(nc(C)cc3c1)C=C(C)O2` [CASSIARIN A METHYL ETHER], for which the outcome with Aorta [4] was inactive. For the same compound, the IC50 in the assay on Plasmodium falciparum is 3.6 µM; with MCF7, 87.8 µM. Moreover, the Ratio IC50 in assay [1] was > 24. In addition, the outcome in the assay with Aorta [2] was Active. The Activity entry with Aorta [5] is “Dose-dependent effect”.

Regarding `CC1=Cc2nc(C)cc3cc(O)cc(c23)O1` [CASSIARIN A], the outcome with Aorta [4] was inactive. Further, the IC50 in the assay on Plasmodium falciparum is 0.023 µM; in the assay with MCF7, > 100 µM. In assay [1], the Ratio IC50 was > 4350. Further, in the assay on Aorta [2], the outcome was Active. Also, the Activity result in the assay with Aorta [5] was “Dose-dependent effect”.

As to `COC(=O)CCCn1c(C)cc2cc(=O)cc3oc(C)cc1c23` [CASSIARIN B], the IC50 in the assay with Plasmodium falciparum was 22 µM; in the assay on MCF7, > 100 µM. In assay [1], the Ratio IC50 is > 4.5. Further, the outcome in the assay with Aorta [2] was inactive.

`CCN(CC)CCCC(C)Nc1ccnc2cc(Cl)ccc12` (configuration not stated) [CHLOROQUINE]: the midpoint of inhibition in the assay on MCF7, the IC50, lay at 36.1 µM.
